APJ ag: APJ receptor agonism | CHO-K1 APJ PathHunter beta-arrestin, luminescence; 0% DMSO wells, 100% apelin | activation, % at 20 µM | actives 0.11% (n = 330,000);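 active = activation more than six SD over the plate average, tested at 20 µM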
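Material: engineered CHO-K1 APJ arrestin reporter cells; amount: 1000 CHO-K1 reporter cells seeded per well; incubation: compound stimulation 90 min at 25 °C, detection 60 min; signal: luminescent beta-gal fragment complementation, chemiluminescent substrate; read-out basis: APJ agonist activity; controls: DMSO-only wells as negative, 10 nM Apelin-13 as positive control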
CCR6 antagonist: CCR6 (human) receptor antagonism. CHO-K1 CCR6 PathHunter beta-arrestin, luminescence, CCL20-stimulated. inhibition, % at 20 µM. actives 0.49% (n = 340,000). P51684;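 active = compounds whose inhibition of the agonist-driven luminescence signal at 20 µM reaches about 50%, limit read from the data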;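 note: cells stimulated with CCL20 at 14 nM final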
Target sequence (P51684 whole entry, looked up): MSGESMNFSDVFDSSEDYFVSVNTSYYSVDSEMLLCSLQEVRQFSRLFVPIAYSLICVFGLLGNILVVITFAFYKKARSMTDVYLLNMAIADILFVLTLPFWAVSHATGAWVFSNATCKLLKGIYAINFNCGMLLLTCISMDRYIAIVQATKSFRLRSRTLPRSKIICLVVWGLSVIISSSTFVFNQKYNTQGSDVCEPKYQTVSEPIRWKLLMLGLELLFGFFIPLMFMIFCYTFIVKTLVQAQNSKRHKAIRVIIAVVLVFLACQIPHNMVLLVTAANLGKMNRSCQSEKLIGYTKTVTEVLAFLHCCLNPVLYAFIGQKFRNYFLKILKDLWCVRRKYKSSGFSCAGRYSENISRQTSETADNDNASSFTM
B2AR ag: human beta-2 adrenergic receptor agonism by FAP; response, % (concentration not given with the values); actives 0.43% (n = 340,000); Am2.2-beta2AR cells, FAP receptor internalization, flow cytometry; P07550;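 active = response above a set limit, near 3 SD of response in nonfluorescent compounds, cut at about 42% in these data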
PfGluPho inh: PfG6PD (Plasmodium falciparum) enzyme inhibition | PfGluPho enzyme, NADPH resazurin-diaphorase fluorescence | inhibition, % at 20 µM | actives 0.78% (n = 350,000);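 active = inhibition reaching at least a set limit at 20 µM in the primary screen, cut at about 59% in these data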
CXCR6 block: blocks human CXCR6 beta-arrestin recruitment. O00574. CHO-K1 PathHunter CXCR6 beta-arrestin, luminescence. inhibition, % at 20 µM. actives 0.36% (n = 360,000); in the data active = inhibition above about 34%, passing the limit was not always enough;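 note: antagonist mode with CXCL16 agonist at 10 nM final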
APJ antag: APJ receptor antagonism. CHO-K1 APJ beta-arrestin complementation, luminescence. inhibition, % at 20 µM. actives 0.32% (n = 330,000);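 active = inhibition above about 40% at 20 µM, limit read from the data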;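 note: cells challenged with 10 nM apelin-13 agonist together with compound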
B2AR ag CP1: activates human beta-2 adrenergic receptor | AID 540358 | Am2.2-beta2AR cells, FAP surface receptor, flow cytometry; active compounds read low | shares compounds with B2AR ag | percent response (surface receptor), % at 10 µM | actives 25% (n = 1,100);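 active = surface receptor percent response at or below 58%, roughly 3 SD from nonfluorescent compounds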
B2AR FAP counter: fluorescence artifact in beta-2AR agonist FAP counterscreen; shares compounds with B2AR ag; Am2.2 cells, FAP fluorogen flow cytometry; active compounds read low; calls only at 10 µM; 1,100 tested, under 10 active; AID 588765;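 active = percent response below a set limit in fluorescence channel 1 and below 50% in channel 8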
Hits are given with their value; ! = a repeat was not active. Shown are actives, neighbours in structure and some others; about 1.7% of the full set was active somewhere.

Screening COc1ccc(Cl)cc1NS(=O)(=O)N1CCOCC1 returned APJ ag inactive, CCR6 antagonist inactive, B2AR ag 50, PfGluPho inh inactive, CXCR6 block inactive, APJ antag inactive, B2AR ag CP1 inactive and B2AR FAP counter inactive.
`CCOC(=O)c1sc(=S)n(-c2cc(F)ccc2F)c1N` gave APJ ag inactive, CCR6 antagonist inactive, B2AR ag inactive, PfGluPho inh inactive, CXCR6 block inactive and APJ antag inactive.
Cn1c(SC2=CS(=O)(=O)c3ccccc32)nc2ccccc21 was read as APJ ag inactive, CCR6 antagonist inactive, B2AR ag 74, PfGluPho inh inactive, CXCR6 block inactive, APJ antag inactive, B2AR ag CP1 inactive and B2AR FAP counter inactive.
`O=C(NC1CC1)c1ccc2sc([C@@H]3O[C@H](CO)[C@H](O)[C@H](O)[C@H]3O)nc2c1` gave CXCR6 block inactive.
CN(CCOc1ccc(-c2ccn(S(=O)(=O)c3cccc4ccccc34)n2)cc1)c1ccccn1 was read as APJ ag inactive, CCR6 antagonist inactive, B2AR ag 76.0, PfGluPho inh inactive, CXCR6 block inactive, APJ antag inactive, B2AR ag CP1 38.6 and B2AR FAP counter inactive.
Screening CC(=O)c1ccc(N2CCN(CC(=O)NCc3ccccc3)CC2)cc1 returned APJ ag inactive, CCR6 antagonist inactive, B2AR ag inactive, PfGluPho inh inactive, CXCR6 block inactive and APJ antag inactive.
Screening COC(=O)C1=NN(C(=O)c2ccc(Cl)cc2)C(O)(c2ccccc2)C1 (stereo unspecified) returned APJ ag inactive, CCR6 antagonist inactive, B2AR ag inactive, PfGluPho inh inactive, CXCR6 block inactive and APJ antag inactive.
Screening NC(=O)CC(NC(=O)Cc1cccc2ccccc12)c1ccc(NCCCN2CCCC2=O)c([N+](=O)[O-])c1 (stereo unspecified) returned APJ ag inactive, CCR6 antagonist inactive, B2AR ag 103, PfGluPho inh inactive, CXCR6 block inactive, APJ antag inactive, B2AR ag CP1 17 and B2AR FAP counter inactive.
Screening COc1ccc(NC(=O)CCCn2nc(C)c3c(C)n(-c4ccccc4)nc3c2=O)cc1OC returned APJ ag inactive, CCR6 antagonist inactive, B2AR ag inactive, PfGluPho inh inactive, CXCR6 block inactive and APJ antag inactive.
Screening Cc1cccc(C)c1-n1nnnc1C1c2ccccc2C(=O)N1CCc1ccccc1F (stereo unspecified) returned CXCR6 block inactive.
For COc1ccccc1CNC(=O)CCn1c(=O)[nH]c2ccsc2c1=O the results were APJ ag inactive, CCR6 antagonist inactive, B2AR ag inactive, PfGluPho inh inactive, CXCR6 block inactive, APJ antag inactive, B2AR ag CP1 53.8! and B2AR FAP counter inactive.
For O=C(Nc1ccc(F)cc1Cl)c1ccc2c(=O)n3c(nc2c1)CCC3 the results were APJ ag inactive, CCR6 antagonist inactive, B2AR ag inactive, PfGluPho inh inactive, CXCR6 block inactive and APJ antag inactive.
For COc1ccccc1CNC(=O)CN1CCN(c2ccc(C(C)=O)cc2)CC1 the results were APJ ag inactive, CCR6 antagonist inactive, B2AR ag 54, PfGluPho inh inactive, CXCR6 block inactive, APJ antag inactive, B2AR ag CP1 inactive and B2AR FAP counter inactive.
`COc1cc2c(c3oc(=O)cc(CC(=O)O)c13)CCC(C)(C)O2` gave APJ ag inactive, CCR6 antagonist inactive, B2AR ag inactive, PfGluPho inh inactive, CXCR6 block inactive and APJ antag inactive.
Screening COc1ccccc1NS(=O)(=O)c1ccc2oc(N)nc2c1 returned APJ ag inactive, CCR6 antagonist inactive, B2AR ag inactive, PfGluPho inh inactive, CXCR6 block inactive and APJ antag inactive.
Screening COc1ccccc1OCCCC(=O)Nc1nccs1 returned APJ ag inactive, CCR6 antagonist inactive, B2AR ag 76, PfGluPho inh inactive, CXCR6 block inactive, APJ antag inactive, B2AR ag CP1 inactive and B2AR FAP counter inactive.
Cn1c(SCC(=O)N/N=C/C=C/c2ccccc2[N+](=O)[O-])nc2ccccc21 was read as APJ ag inactive, CCR6 antagonist inactive, B2AR ag inactive, PfGluPho inh inactive, CXCR6 block inactive and APJ antag inactive.
Screening CCc1nc(Nc2ccncc2)c2oc3ccccc3c2n1 returned APJ ag inactive, CCR6 antagonist inactive, B2AR ag inactive, PfGluPho inh inactive, CXCR6 block inactive and APJ antag inactive.
Screening Clc1ccccc1CN1CCc2sccc2C1 returned APJ ag inactive, CCR6 antagonist inactive, B2AR ag inactive, PfGluPho inh inactive, CXCR6 block inactive, APJ antag inactive, B2AR ag CP1 inactive and B2AR FAP counter inactive.
For CN(C)S(=O)(=O)c1cccc(C(=O)Nc2cc(S(=O)(=O)N3CCOCC3)ccc2O)c1 the results were APJ ag inactive, CCR6 antagonist inactive, B2AR ag inactive, PfGluPho inh inactive, CXCR6 block inactive and APJ antag inactive.
`O=C(CN1C(=O)C2C3C=CC(C3)C2C1=O)OCC(=O)c1ccccc1` (stereo unspecified) gave APJ ag inactive, CCR6 antagonist inactive, B2AR ag inactive, PfGluPho inh inactive, CXCR6 block inactive and APJ antag inactive.
`CC(C)=CCC(C)(C)C1OCCN1C(=O)c1ccccc1` (stereo unspecified) gave APJ ag inactive, CCR6 antagonist inactive, B2AR ag 62, PfGluPho inh inactive, CXCR6 block inactive, APJ antag inactive, B2AR ag CP1 22 and B2AR FAP counter inactive.
For COC1C=CC=C(C)C(=O)NC2=CC(=O)C(N)=C(CC(C)CC(OC)C(O)C(C)C=C(C)C1OC(N)=O)C2=O (stereo unspecified) the results were CCR6 antagonist inactive, B2AR ag inactive, PfGluPho inh inactive and CXCR6 block inactive.
For O=C(CCn1c(=O)[nH]c2ccsc2c1=O)N1CCc2ccccc2C1 the results were APJ ag inactive, CCR6 antagonist inactive, B2AR ag inactive, PfGluPho inh inactive, CXCR6 block inactive, APJ antag inactive, B2AR ag CP1 inactive and B2AR FAP counter inactive.
CC(=O)c1cccc(N=c2scc(-c3ccc(S(=O)(=O)N4CCOCC4)cc3)n2CCO)c1 was read as APJ ag inactive, CCR6 antagonist inactive, B2AR ag 104, PfGluPho inh inactive, CXCR6 block inactive, APJ antag inactive, B2AR ag CP1 inactive and B2AR FAP counter inactive.
